High-throughput results deposited in PubChem BioAssay by NMMLSC.
In the library only some 0.9% were active in any assay of this set; here they are far more common.
RGS8-Gao: RGS8-Galphao binding modulators, primary screen, biochemical, multiplexed bead flow cytometry; actives lie on both sides; response (percent of control binding), % at 10 µM; Guanine nucleotide-binding protein G(o) subunit alpha (Homo sapiens), P09471; actives 0.34% (n = 220,000); in the data active = response below about 60% or above about 140%; inactive = in between;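 also: Galphao activated as the GDP aluminium fluoride complex binding bead-coupled RGS8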
ABCB1 inh: ABCB1 efflux pump inhibitors, primary screen, cell-based, multiplex, flow cytometry, ABCG2 counter-screen; ATP-dependent translocase ABCB1 (Homo sapiens), P08183; AID 1326, 2008; CCRF-Adr cells, JC-1 efflux; actives 0.067% (n = 190,000); inhibition, % at 6.6 µM; in the data active = inhibition above about 40%;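 also: 0% = vehicle and 100% = reference inhibitor; higher value means more JC-1 retained so stronger ABCB1 efflux block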
RGS4-Gao reg: modulators of RGS4 binding to Galphao, primary screen, biochemical, multiplexed bead flow cytometry. Guanine nucleotide-binding protein G(o) subunit alpha (Homo sapiens), P09471. actives lie on both sides. binding response (% of control), % at 10 µM. actives 0.33% (n = 220,000). AID 1415, 2008; in the data active = binding response below about 49% or above about 150%; inactive = in between;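 also: fluorescent Galphao activated with aluminum fluoride binding bead-coupled RGS4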
ABCG2 inh: ABCG2 efflux pump inhibitors, primary screen, multiplex with ABCB1, IgMXP3 cells, flow cytometry. Broad substrate specificity ATP-binding cassette transporter ABCG2 (Homo sapiens), Q9UNQ0. JC-1 efflux. inhibition, % at 6.6 µM. actives 0.1% (n = 190,000);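 active = inhibition above 80%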;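 also: 0% = DMSO and 100% = nicardipine control wells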
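Test system: IgMXP3 (ABCG2) plus far-red-tagged CCRF-Adr (ABCB1) cells / Amount: 3 million cells/mL in well / Reagent: JC-1 transporter substrate / Timing: 10 min compound exposure, 25 °C / Signal: flow cytometry, 530 nm JC-1 signal / Read-out: percent efflux inhibition, scaled nicardipine 100% to DMSO 0% / Benchmarks: nicardipine as high control, DMSO as low control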
RGS16-Gao: modulators of RGS16 binding to Galphao, primary screen, biochemical, human proteins, multiplexed bead flow cytometry | AID 1441, 2008 | binding response (% of control), % at 10 µM | Regulator of G-protein signaling 16 (Homo sapiens) + Guanine nucleotide-binding protein … | actives 0.38% (n = 220,000) | bead-based flow cytometry RGS16-Galphao binding, fluorescence; actives lie on both sides; call rule not given here;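 also: Galphao activated by GDP with aluminum fluoride before binding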
RGS7-Gao: RGS7-Galphao binding modulators, primary screen, biochemical, multiplexed bead flow cytometry; actives lie on both sides; binding response (% of control), % at 10 µM; actives 0.35% (n = 220,000); AID 1439, 2008; Guanine nucleotide-binding protein G(o) subunit alpha (Homo sapiens), P09471; in the data active = binding response below about 49% or above about 150%; inconclusive = no clear call, values can overlap the other calls; inactive = in between;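 also: fluorescent Galphao held in activated GDP-AlF4 state binding bead-coupled RGS7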
ABCB1 single pt: ABCB1 efflux pump inhibitors, confirmation, cell-based, single point, ABCG2 counter-screen; shares compounds with ABCG2 inh; actives 7% (n = 270); CCRF-Adr cells, JC-1 efflux, flow cytometry; inhibition, % at 6.6 µM;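 active = inhibition of pump activity above 50%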;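 also: 0% = DMSO and 100% = nicardipine full pump inhibition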
ABCG2 single pt: ABCG2 efflux pump inhibitors, confirmation, single point, IgMXP3 cells, ABCB1 counter-screen paired. shares compounds with ABCG2 inh. JC-1 efflux, flow cytometry. inhibition, % at 6.6 µM. actives 6% (n = 270);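 active = inhibition above 50%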;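 also: 0% = DMSO wells and 100% = nicardipine pump inhibitor wells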
IgMXP3 fluor: compound autofluorescence in ABCG2-expressing IgMXP3 cells, confirmation, artefact control for ABC transporter inhibitor project, cell-based, 488/530 nm, flow cytometry. shares compounds with ABCG2 inh. compound autofluorescence 488/530 nm; hits give high values. fluorescence at 6.6 µM. actives 30% (n = 270). AID 1480, 2009;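 active = fluorescence in ABCG2-expressing cells above the plate's control-well mean plus 3 SD, cut at about 15 in these data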;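 also: median cell fluorescence with compound minus that of DMSO-treated control cells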
CCRF-Adr fluor: compound autofluorescence in ABCB1-expressing CCRF-Adr cells, confirmation, artefact control for ABC transporter inhibitor project, cell-based, 488/530 nm, flow cytometry. shares compounds with ABCG2 inh. compound autofluorescence 488/530 nm; hits give high values. fluorescence at 6.6 µM. actives 30% (n = 270). AID 1483, 2009;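 active = fluorescence beyond the plate control mean plus 3 SD, with a fluorescence-to-maximum score over 2, cut at about 25 in these data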
Starred values were filed as active, the others as inactive; ? = inconclusive; . = no result given.

SMILES	RGS8-Gao	ABCB1 inh	RGS4-Gao reg	ABCG2 inh	RGS16-Gao	RGS7-Gao	ABCB1 single pt	ABCG2 single pt	IgMXP3 fluor	CCRF-Adr fluor
CCOc1ccc(NC(=S)C(C#N)=C2N(C)c3ccccc3N2C)cc1	99	0	98	1	101	96	.	.	.	.
CCN(CC)c1ccc(/C=c2\sc3nnc(-c4ccccc4Cl)n3c2=O)cc1	100	60*	134	78	133	125	28	-54	202*	204*
CNc1nc2cc([N+](=O)[O-])c([N+](=O)[O-])cc2nc1NC	100	0	102	124*	96	101	48	69*	21*	30*
COc1cc(CC(=O)OCC(=O)N2CC(=O)Nc3ccccc32)cc(OC)c1OC	102	6	102	3	102	?	.	.	.	.
COc1ccc(CCNC(=O)COC(=O)/C=C/c2ccc(OC)c(OC)c2)cc1	102	0	102	89*	105	101	1	56*	-2.1	-3.8
COc1ccc(-c2cc(C#N)nc(Oc3ccc(Cl)cc3)n2)cc1	100	0	101	84*	100	102	11	10	35*	26*
O=C(CCCCCn1c(=S)[nH]c2ccc(Br)cc2c1=O)NCC1CCCO1 (configuration not stated)	101	3	100	81*	100	99	8	34	15*	72*
Cc1ccc(/C=N/N=C2/NC(=O)C(CC(=O)N3CCOCC3)S2)cc1 (configuration not stated)	99	0	101	1	105	106	.	.	.	.
CCCn1c(-c2ccc[nH]c2=O)nc2cc(C)c(C)cc21	104	1	99	5	94	94	.	.	.	.
CN(C)S(=O)(=O)c1ccc2[nH]cc(/C=C/c3nc4ccccc4c(=O)n3-c3ccccc3)c2c1	102	0	101	1	99	101	.	.	.	.
Cc1cc(C)c(C#N)c(SCc2c(F)cccc2[N+](=O)[O-])n1	100	5	101	92*	101	102	3	52*	-2	-4.5
O=S(=O)(NCc1cn2ccccc2n1)c1cccs1	104	.	98	.	101	?	.	.	.	.
CCc1nc(SCc2ccccn2)[nH]c(=O)c1C	102	0	104	1	104	104	.	.	.	.
CCN(CC)c1ccc(/C=c2/sc3nnc(-c4ccccc4C)n3c2=O)cc1	108	77*	135	64	131	128	25	13	139*	249*
CCCCCn1c(CN2CCN(Cc3ccccc3)CC2)nc2c1c(=O)n(C)c(=O)n2C	99	57*	98	28	96	96	23	14	0.81	-2.4
C/C(=C\C(=O)C(F)(F)F)Nc1cc(C)cc(C)c1	102	0	104	2	103	102	.	.	.	.
CCOC(=O)c1c(-c2ccccc2)csc1NC(=O)/C(C#N)=C/c1ccc(O)c(OC)c1	102	66*	100	123*	108	95	-30	-39	284*	264*
COc1cc2c(cc1OC)C(c1cccs1)N(C(=S)NC(C)C)CC2 (configuration not stated)	97	0	97	0	100	93	.	.	.	.
O=C(/C(C=Nc1ccc(Br)cc1)=C(/O)c1ccco1)C(F)(F)F	101	0	103	3	100	96	.	.	.	.
Cn1c(CCCOc2ccc(Cl)cc2Cl)nnc1SCC(=O)Nc1cccc(F)c1	101	3	101	111*	101	98	4	16	-1.7	-1.2
CCOC(=O)c1cn2nc(-c3ccc(OC)cc3)cc2nc1C1CCN(C(=O)OC(C)(C)C)CC1	94	51*	91	27	97	91	45	15	0.41	-1.2
Cc1c(C(=O)Nc2cccc(Cl)c2)c2ccccn2c1CCc1ccncc1	103	66*	105	99*	104	105	56*	42	-1.5	-3.7
CCC(=O)Nc1cccc(C(=O)OCc2cccc([N+](=O)[O-])c2)c1	101	4	99	93*	103	98	6	28	0.66	-1.8
Cc1cc(NC(=O)c2ccccc2)n(C(C)(C)C)n1	101	.	99	.	100	?	.	.	.	.
CCn1c(CSCc2ccc(Cl)cc2)nnc1SCC(=O)Nc1cccc(C(=O)O)c1	85	0	78	2	82	76	.	.	.	.
SMILES	RGS8-Gao	ABCB1 inh	RGS4-Gao reg	ABCG2 inh	RGS16-Gao	RGS7-Gao	ABCB1 single pt	ABCG2 single pt	IgMXP3 fluor	CCRF-Adr fluor
Cc1ccc(-c2csc3nc(SCC(=O)N(C)C)n(Cc4ccccc4)c(=O)c23)cc1	103	28	100	121*	103	104	18	20	-0.44	-0.99
COc1ccc2cc(N=Cc3nc(-c4ccc(C)cc4)oc3O)cnc2c1	106	0	114	4	119	101	.	.	.	.
CCOC(=O)c1sc(NN=C(C(=O)OC)C(=O)OC)c(C(=O)OCC)c1C	106	0	103	126*	110	104	2	26	-1.3	-1.2
O=C(CCNC(=O)c1ccccc1)OCC(=O)c1ccccc1	103	1	99	3	98	100	.	.	.	.
O=C(COC(=O)c1ccccc1OCC(=O)Nc1ccc(Br)cc1)Nc1ccccc1	98	3	93	84*	96	93	1	26	-0.79	-0.74
CC(=O)Nc1cccc(OCCCNC(=O)c2ccc(C(C)(C)C)cc2)c1	100	.	100	.	98	?	.	.	.	.
